Screening results: PubChem BioAssay, several laboratories
Hits are enriched below; roughly 12% of the tested compounds scored in any of these assays.
L major viab = reduces viability of Leishmania major promastigotes; resazurin fluorescence viability; inhibition, % at 10 µM; 9% of 200,000 active; in the data active means inhibition above about 50%;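 further: promastigotes grown with compound for 44 hours at 28 °C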
bCat nuc transl = modulators of beta-catenin nuclear translocation | nuclear translocation activity, % at 5 µM | AID 1665 | 0.3% of 190,000 active | HeLa beta-catenin nuclear translocation, immunofluorescence imaging;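 active means nuclear translocation activity above 50% at 5 µM, with a well cell count of 50 or more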;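 further: per-cell ratio of nuclear to cytoplasmic median beta-catenin stain intensity; plate controls were DMSO negative control for no effect and GSK-3 inhibitor IX positive control for full effect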
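System: Human HeLa cells, endogenous beta-catenin | Compound dosing: 5 µM primary, 0.02–20 µM confirmation | Timing: 24 h compound exposure at 37°C, 5% CO2 | Measured by: Fluorescence imaging of beta-catenin antibody stain plus DAPI | Read-out basis: % activation of per-cell nuclear versus cytoplasmic median beta-catenin signal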
MT stabilizer = microtubule stabilization, imaging screen; HeLa tubulin immunostaining HCS, 24 h; share of cells brighter than vehicle mean+2SD; % tubulin-high responders, % at 10 µM; 0.83% of 200,000 active;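 active means plate Z-score above 3 for both tubulin-high and condensed-nucleus cell shares, with cell loss under 80%, at 10 µM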;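 further: anti alpha tubulin signal scored within the nucleus-defined area of each cell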
Dynein transport = blocks dynein driven cargo transport along microtubules. 3617.4 mouse cells, GR-EGFP nuclear translocation imaging; test concentration mostly 20 µM; stimulated with dexamethasone, 1 µM; hits give low values. 0.47% of 220,000 active. z-score, hits read low. AID 1381;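 active means plate z-score of nuclear minus cytoplasmic receptor signal below a set negative limit, without overly bright fluorescence or cell loss, cut at about -3.5 in these data, passing the limit was not always enough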;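 further: z-score of nuclear minus cytoplasmic ring GR-EGFP intensity difference per well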
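medium = tetracycline-free induction medium containing charcoal-stripped FBS | also added = 1.0 µM final dexamethasone stimulus | schedule = 48 h induction, 1 h compound, 30 min dex at 37 °C | technique = fixed, Hoechst-stained cells imaged at 10x for EGFP | measure = GR-EGFP nuclear translocation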
CHOP inh = blocks CHOP induction under ER stress; inhibition, % at 10 µM; 3.8% of 220,000 active; AID 2732; CHO-K1 CHOP-promoter luciferase, tunicamycin-induced, 15-18 h;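 active means compounds that reduced the stress-induced luciferase reporter signal by more than about 70% of percent inhibition, limit read from the data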;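 further: 0% = tunicamycin plus vehicle and 100% = wells without tunicamycin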
Autophagy HCS = autophagy modulation, high-content screen. MEF GFP-LC3 puncta imaging; test concentration mostly 10 µM. calls only at 10 µM (by protocol). 0.98% of 190,000 active;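 active means percentage of spot-positive cells more than 3 SD above its plate mean, without a fluorescence outlier flag or 80% toxicity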;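 further: spot-positive cell cutoff set from DMSO-treated cells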
Active calls of the source: *; i = inactive; . = no result given; + = active, no number.

SMILES | L major viab | bCat nuc transl | MT stabilizer | Dynein transport | CHOP inh | Autophagy HCS
COc1cc(NC(=S)Nc2cccc(Cl)c2Cl)c(OC)cc1Cl | 59.4* | -0.2 | 0.7 | -0.64 | 67.6 | i
CC(=O)N1CCC(=NNc2ccnc3cc(Cl)ccc23)CC1 | 85.8* | 4.1 | 2.9 | 2.78 | -12.7 | i
Cc1c(NC(=O)C(C)OC(=O)C23CC4CC(CC(Br)(C4)C2)C3)c(=O)n(-c2ccccc2)n1C (stereo unspecified) | -3.4 | -5.4 | 2.8 | -0.174 | 6.5 | i
COC(=O)c1ccc2c(=O)n(CC3CCCO3)c(SCC(=O)Nc3ccccc3OC)nc2c1 (stereo unspecified) | 40.7 | 0.0 | 5.5 | 0.296 | 11.9 | +
C=CCN1C(=O)C(C)S/C1=N\S(=O)(=O)c1ccc(Cl)cc1 (stereo unspecified) | 52.2* | -0.1 | 1.7 | 0.672 | 46.7 | i
CCNC(=S)Nc1ccc(OCC)cc1 | 65.3* | -1.3 | 2.0 | 0.641 | 15.9 | i
COc1cccc(N/C(SCc2cccc([N+](=O)[O-])c2)=C(/C#N)C(=O)NCc2cccs2)c1 | 87.1* | 0.8 | 4.7 | 2.19 | -6.3 | i
Cc1ccc2nc(-c3ccc(NC(=S)NC(=O)CC(C)C)cc3)sc2c1 | 0.3 | 4.0 | 2.7 | 2.53 | 96.1* | i
COc1ccc(N=c2cc(-c3ccc(O)cc3)oc3ccccc23)cc1 | 81.3* | 2.4 | 2.7 | -0.224 | 65.2 | i
Cc1cc(C)n(CCC(=O)Nc2cccc(F)c2)n1 | -2.1 | 0.0 | 1.8 | -1.03 | 6.9 | i
COc1ccc(NC(=O)C2CCCN2S(=O)(=O)c2cccc3cccnc23)c(OC)c1 (stereo unspecified) | 0.1 | -1.4 | 2.9 | 1.67 | 44.1 | .
COc1ccc(C(=O)Oc2c(CN3CCOCC3)cc(Cl)c3cccnc23)cc1OC | 96.6* | . | 1.4 | -0.839 | . | .
O=C(Nc1cccc(-c2cn3cccnc3n2)c1)c1ccc2c(c1)OCO2 | 97.6* | 2.3 | 4.6 | -1.78 | 24.7 | i
O=C(NC(CC(=O)N1CCN(c2ccc([N+](=O)[O-])cc2)CC1)c1ccccc1)c1ccccc1Cl (stereo unspecified) | 83.0* | . | 2.6 | 0.0357 | 1.7 | i
CCNC(=S)NNc1nc(N2CCCCC2)nc(N2CCOCC2)n1 | -4.2 | -1.9 | 3.8 | -0.0101 | -9.4 | i
CCn1c(CNC(=O)COc2ccc(C(C)C)cc2)nnc1SCC(=O)Nc1ccccc1 | 0.5 | . | 1.2 | 0.0286 | 16.4 | i
CC1CCC(C(C)C)C(OC(=O)CSc2nccc(=O)[nH]2)C1 (stereo unspecified) | -5.3 | . | 1.9 | -0.826 | 17.3 | i
CC/C(=N/Nc1ccccc1)c1cnnc(-c2ccccc2)n1 | 13.2 | 1.7 | 4.7 | 0.297 | 39.6 | +
Cc1cc2cc(CN(Cc3ccco3)C(=S)NCC3CCCO3)c(=O)[nH]c2cc1C (stereo unspecified) | -0.9 | -0.3 | 2.0 | -0.381 | 5.6 | i
Cc1ccc(S(=O)(=O)Nc2ccc(-c3nc4cc(NS(=O)(=O)c5ccc(C)cc5)ccc4o3)cc2)cc1 | 98.5* | . | 3.4 | 0.375 | 60.1 | i
Cc1cc(Cl)ccc1NC(=O)C1CCN(S(C)(=O)=O)CC1 | -7.7 | 2.0 | 1.0 | 2.17 | 7.8 | i
CC(C)CCNC(=O)NC(=O)CSc1nnc(-c2ccccc2Br)o1 | 42.7 | -2.2 | 2.3 | -1.14 | 86.6* | i
CS(=O)(=O)N1CCN(c2ccccc2NC(=O)c2cc(Br)ccc2Cl)CC1 | 16.8 | 3.2 | 2.4 | -0.286 | 4.8 | i
CCN(CC)c1ccc(NC(=O)CSc2nc3ccccc3c(=O)n2-c2cc(S(=O)(=O)N(C)C)ccc2C)cc1 | 99.4* | -1.2 | 2.8 | 0.243 | 43.2 | i
COc1cccc(C(=O)C2CCCN(Cc3cn(C)nc3-c3ccccc3)C2)c1 (stereo unspecified) | 6.8 | -0.6 | 4.5 | 1.19 | 21.0 | i
SMILES | L major viab | bCat nuc transl | MT stabilizer | Dynein transport | CHOP inh | Autophagy HCS
Cc1ccc(C(=O)COC(=O)c2ccccc2NC(=O)c2ccccc2)cc1[N+](=O)[O-] | 45.1 | 4.8 | 5.0 | -0.0953 | 40.2 | i
CCOc1ccccc1-c1nc(C(N)=O)c2[nH]c(=O)n(-c3ccc(F)cc3)c2n1 | 26.3 | -1.2 | 5.2 | 0.858 | -10.0 | i
COc1ccc(CCNCc2ccc(OCc3ccc(Cl)nc3)c(OC)c2)cc1OC | 89.9* | -1.2 | 1.1 | -1.12 | 10.4 | i
Oc1ccc(-c2csc(Nc3ncccn3)n2)c(O)c1 | 1.9 | -2.9 | 6.4 | -0.361 | 93.5* | i
NS(=O)(=O)c1ccc(Oc2ccc(S(N)(=O)=O)cc2)cc1 | -3.6 | -2.9 | 3.0 | 1.3 | -13.5 | i
O=C(c1cc2c(s1)-c1ccccc1OC2)N1CCCC1 | -0.8 | . | 2.2 | -0.462 | 60.8 | i
